Screens from PubChem.
In the library only some 3.5% were active in any assay of this set; here they are far more common.
MrgX1 antagonist: blocks BAM8-22 activation of human MrgX1 receptor; B-score at 10 µM; actives 1.3% (n = 310,000); Q96LB2; MRGX1-HEK293 calcium flux, Fluo-4, BAM8-22 antagonism; stronger effect = lower value;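 active = calcium-response B-score plate-corrected more than 3 library SD below zero, starting fluorescence within 5 deviations, no agonist response on first addition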;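 note: peak minus trough fluorescence over baseline after final BAM8-22 challenge near maximal dose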
Target sequence (Q96LB2 whole entry, looked up): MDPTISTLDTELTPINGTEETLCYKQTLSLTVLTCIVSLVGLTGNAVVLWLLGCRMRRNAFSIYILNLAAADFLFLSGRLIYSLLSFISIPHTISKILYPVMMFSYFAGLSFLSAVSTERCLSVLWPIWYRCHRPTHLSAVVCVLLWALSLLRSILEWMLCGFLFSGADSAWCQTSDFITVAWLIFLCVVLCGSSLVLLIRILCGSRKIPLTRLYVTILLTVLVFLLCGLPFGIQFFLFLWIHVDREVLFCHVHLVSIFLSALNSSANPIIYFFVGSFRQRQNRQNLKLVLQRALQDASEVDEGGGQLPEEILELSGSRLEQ
MrgX1 agonist: agonists of human MrgX1 receptor. Q96LB2. MrgX1-HEK293 cells, Fluo-4 calcium fluorescence, agonist mode; stronger effect = higher value. B-score at 10 µM. actives 0.44% (n = 310,000). AID 588627;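 active = calcium response B-score plate-corrected fluorescence ratio at least 3 library SD, with starting fluorescence B-score inside 5 SD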
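times = overnight plating, then 30 min 37 °C plus 30 min room-temperature dye loading | assay system = stable human MrgX1 HEK293 cell line | input = fifteen thousand cells per well | signal = kinetic calcium dye fluorescence, Fluo-4 NW | dosing = compound delivered in addition one of three | read-out = B-scored fluorescence response ratio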
MrgX1 allo act: allosterically activates human MrgX1 receptor signaling | Q96LB2 | MrgX1-HEK293, Fluo-4 calcium flux, FDSS; stronger effect = higher value | B-score at 10 µM | actives 0.63% (n = 310,000) | AID 588675;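 active = plate-corrected calcium response at least 3 library SD above typical, normal starting fluorescence, not activating the receptor alone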;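 note: compound read alongside a low EC10 to EC30 dose of BAM8-22 agonist; peak minus trough fluorescence over baseline measured at the second addition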
RGS4 inh: human RGS4 inhibition. P49798. HEK293 M3R/RGS4 inducible, Fluo-4 calcium flux; stronger effect = higher value; triggered by carbachol at its EC20. B-score at 10 µM. actives 0.45% (n = 310,000);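 active = B-score, a plate-corrected calcium signal, over three deviations above library mean, with baseline fluorescence within five deviations of library mean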;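 note: RGS4 expression induced by doxycycline in cells with stable M3 receptor; B-score is computed from the integrated fluorescence ratio over baseline after carbachol; higher B-score means a larger calcium signal and so more RGS4 inhibition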
Target sequence (P49798 whole entry, looked up): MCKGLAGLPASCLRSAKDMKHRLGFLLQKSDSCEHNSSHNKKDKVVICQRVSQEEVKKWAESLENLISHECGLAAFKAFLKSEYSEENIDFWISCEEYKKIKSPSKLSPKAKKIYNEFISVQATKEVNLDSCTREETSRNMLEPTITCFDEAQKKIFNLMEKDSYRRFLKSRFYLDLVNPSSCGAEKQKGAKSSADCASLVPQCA
RGS4 act: potentiators or activators of RGS4; B-score at 10 µM; HEK293 M3R/inducible RGS4, carbachol calcium flux Fluo4; stronger effect = lower value; actives 0.92% (n = 310,000);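 active = B-score of the integrated calcium signal more than 4 SD below the library mean, with starting fluorescence not abnormally high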;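 note: negative B-score means reduced calcium response which marks RGS4 activation or potentiation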
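Also added: carbachol at ECmax as muscarinic agonist stimulus; Assay system: HEK293 cells with stable M3R and inducible RGS4; Timing: overnight RGS4 induction, 30 min dye load 37 °C, 20 min compound RT; Measured by: Fluo4-AM (2 µM) calcium-flux fluorescence, kinetic read.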
RGS4 inh valid: RGS4 inhibitor validation | shares compounds with RGS4 inh | HEK293 M3R/RGS4, carbachol calcium Fluo-4 fluorescence; carbachol added at its EC20; 0 = buffer wells, 100 = carbachol control | calcium response, % at 10 µM | actives 65% (n = 1,700) | AID 492999;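 active = duplicate-averaged calcium response above the buffer-only control mean plus 5 SD of those controls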;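 note: integrated fluorescence ratio F max minus min over baseline F0; higher response in RGS4-induced cells means RGS4 inhibition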
M3R Ca ctr: non-induced cell nonspecific activity of RGS4 inhibitors; shares compounds with RGS4 inh; HEK293 M3R non-induced, carbachol calcium Fluo-4; submaximal (EC20) carbachol stimulus; buffer wells 0%, carbachol control wells 100%; activity (percent), % at 10 µM; actives 20% (n = 1,900); call rule not given here;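 note: RGS4 induction absent so cells express M3R without RGS4; higher means more calcium signal and flags a non-specific hit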
M3R basal Ca ctr: second RGS4 inhibitor counter-screen in uninduced cells lacking carbachol; shares compounds with RGS4 inh; HEK293 M3R/RGS4 non-induced, Fluo-4 calcium, no carbachol; normalised: buffer wells 0%, carbachol wells 100%; calcium response (agonist-mode artifact), % at 10 µM; actives 22% (n = 1,900);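 active = duplicate-averaged calcium rise in uninduced cells above buffer wells' mean plus 5 SD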
Large screens that a line does not name were inactive (follow-up assays come after a bar, where shown).

COc1cccc(NC(=O)CCC2CCN(C(=O)c3ccc(C(C)=O)s3)CC2)c1	none
Cc1c(N2C(=O)CSC2c2ccc([N+](=O)[O-])cc2)c(=O)n(-c2ccccc2)n1C (stereo not drawn)	none
Cc1ccc(C)c(NC(=O)CN(C)C(=O)c2cccc(S(=O)(=O)N3CCN(Cc4ccccc4)CC3)c2)c1	none
CCCc1sc(N/N=C/c2ccccn2)nc1-c1ccc(Br)cc1	none | M3R Ca ctr inactive | M3R basal Ca ctr inactive
N#Cc1c(-c2ccc(F)cc2)cc(-c2cccnc2)nc1N	none
COc1cc2c(cc1OC)-c1cc(Nc3ccc(F)cc3)nc(=O)n1CC2	none | RGS4 inh valid inactive | M3R Ca ctr inactive | M3R basal Ca ctr inactive
O=C1c2ccccc2CN1CCSC(=S)N1CCOCC1	RGS4 inh 6.5 | RGS4 inh valid inactive | M3R Ca ctr inactive | M3R basal Ca ctr inactive
Cc1ccc(-c2c(C(=O)N/N=C/c3ccc(OC(C)C)cc3)nnn2-c2nonc2N)cc1	RGS4 inh 9 | RGS4 inh valid 28% | M3R Ca ctr 43% | M3R basal Ca ctr inactive
CCOC(=O)C1=C(c2ccccc2)NC(N)=NC1c1ccc(OCc2ccc(Cl)cc2)c(OC)c1 (stereo not drawn)	RGS4 inh 8.9 | RGS4 inh valid 32% | M3R Ca ctr inactive | M3R basal Ca ctr 34%
CCN(Cc1ccncc1)C(=O)C1CCC(=O)N(Cc2ccc(Cl)cc2)C1 (stereo not drawn)	none
COc1ccc2c(c1OC)C(=O)N1N=C(c3ccc(Cl)cc3)CC21 (stereo not drawn)	none
Cc1cc(N2CCN(c3ccccc3Cl)CC2)n2cc(-c3ccccc3)nc2n1	RGS4 inh 6 | RGS4 inh valid 28% | M3R Ca ctr inactive | M3R basal Ca ctr inactive
Cc1cc(NC(=O)CSCC(=O)Nc2cccc(S(=O)(=O)N3CCCCCC3)c2)no1	none
Oc1nc(Nc2ccc(Cl)cc2Cl)sc1/C=C1\C=Nc2ccccc21	RGS4 inh 5.7 | RGS4 inh valid 10% | M3R Ca ctr inactive | M3R basal Ca ctr 20%
Cc1ccc(CSCc2ccc(C(=O)O)o2)cc1	RGS4 inh 5 | RGS4 inh valid inactive | M3R Ca ctr inactive | M3R basal Ca ctr inactive
CCNC(=O)c1ccccc1SCc1ccccc1	none
O=C(NCCc1ccccc1)c1cnc2n(c1=O)CCS2	none
CN(C)c1ccc(/C=C(\NC(=O)c2ccccc2)C(=O)NCc2cccnc2)cc1	none | RGS4 inh valid inactive | M3R Ca ctr inactive | M3R basal Ca ctr inactive
O=c1[nH][nH]c(-c2ccccc2O)c1C(C[N+](=O)[O-])c1ccc(Cl)cc1Cl (stereo not drawn)	RGS4 inh 6.2 | RGS4 inh valid inactive | M3R Ca ctr inactive | M3R basal Ca ctr inactive
CC12OC1C1(O)CCCC1=CC2=O (stereo not drawn)	none
Cc1c(CN2CCC(CO)(CCOc3ccccc3)CC2)c(=O)n(-c2ccccc2)n1C	none
CC(=O)n1cc(C(C[N+](=O)[O-])SCCN)c2ccccc21 (stereo not drawn)	MrgX1 agonist 58, RGS4 inh 4.7 | RGS4 inh valid 55% | M3R Ca ctr inactive | M3R basal Ca ctr 34%
CN(CC(=O)Nc1cccc(F)c1)C(=O)c1cc([N+](=O)[O-])ccc1N1CCCCC1	none
Nc1c(C(=O)O)cnc2c(-c3ccc(Cl)cc3)cnn12	RGS4 inh 7.7 | RGS4 inh valid 24% | M3R Ca ctr 31% | M3R basal Ca ctr inactive
O=C(O)CNC(=O)C12CC3CC(CC(Cl)(C3)C1)C2	none
CC(C)(C)c1ccc(OCc2ccc(C(=O)NCc3cccnc3)o2)cc1	none
O=C(Nc1ccon1)c1ccc(Cl)s1	none
O=C(OCc1nc2scc(-c3ccccc3)c2c(=O)[nH]1)c1cc(Cl)ccc1[N+](=O)[O-]	RGS4 inh 6.2 | RGS4 inh valid 24% | M3R Ca ctr inactive | M3R basal Ca ctr inactive
CSCC[C@H](NC(=O)Nc1ccc(Oc2ccccc2)cc1)C(=O)O	none
OCCN(CCO)c1ccc2ccccc2c1	none
CC(C)NCC(O)c1cc(O)cc(O)c1 (stereo not drawn)	RGS4 inh 4.8 | RGS4 inh valid 22% | M3R Ca ctr 52% | M3R basal Ca ctr inactive
COc1ccccc1C(CNC(=O)c1cc(C)nc2ccccc12)N(C)C (stereo not drawn)	none
COc1ccc(OCC(=O)Nc2cc(-c3nn(C)c(=O)c4ccccc34)ccc2N2CCOCC2)cc1	none
N#Cc1c(-c2ccco2)cc(-c2ccc(F)cc2)nc1N	RGS4 inh 6.3 | RGS4 inh valid 7.0% | M3R Ca ctr inactive | M3R basal Ca ctr 24%
O=C(N/N=C/c1ccccc1Br)c1ccc(CSc2cccc3cccnc23)cc1	none
CCOc1cc(/C=C2\COc3ccccc3C2=O)cc(Br)c1OCC(=O)N(C)C	RGS4 inh 8.3 | RGS4 inh valid 27% | M3R Ca ctr inactive | M3R basal Ca ctr inactive
CCc1cc(-c2n[nH]c(C)c2-c2nc(C)cs2)c(O)cc1OC	RGS4 inh 5.3 | RGS4 inh valid 9.5% | M3R Ca ctr inactive | M3R basal Ca ctr inactive
COc1cc(/C=C(\C#N)C(N)=O)ccc1OS(=O)(=O)c1ccc(C)cc1	MrgX1 agonist 43, RGS4 inh 4.9 | RGS4 inh valid 30% | M3R Ca ctr 40% | M3R basal Ca ctr 31%
O=C(CNc1ccc2ccccc2c1)N/N=C/c1cc2ccccc2nc1Cl	none | M3R Ca ctr inactive | M3R basal Ca ctr inactive
O=C(/C=C/c1ccc(Cl)c(C(F)(F)F)c1)N1CCN(c2ccccn2)CC1	none
Cc1ccc(S(=O)(=O)/N=C2/NC(=O)/C(=C/c3ccccc3)S2)cc1	none | RGS4 inh valid inactive | M3R Ca ctr inactive | M3R basal Ca ctr inactive
CCOC(=O)Cc1csc(NC(=O)c2cccs2)n1	none
Cc1cc(C(=O)Nc2c(F)cc(F)cc2Br)n(-c2ccccc2)n1	none
O=C(COc1ccc(Cl)cc1Cl)N1CCN(c2ccccn2)CC1	none
COc1cc(/C=C2\S/C(=N/S(=O)(=O)c3ccc(C)cc3)NC2=O)c([N+](=O)[O-])cc1OC	none | RGS4 inh valid inactive | M3R Ca ctr 38% | M3R basal Ca ctr inactive
